High-throughput results as filed in PubChem.
S1P3 ag: S1P3 (human) receptor agonism. S1P3 NFAT-BLA reporter cells, FRET ratio; relative to 1 µM S1P, basal subtracted. activation, % at 4.5 µM. actives 0.1% (n = 60,000). AID 373;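 active = activation above the screen-wide mean plus 3 SD, cut at about 4.5% in these data, passing the limit was not always enough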
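Assay system: stable CHO line with human S1P3, Gα16, NFAT-BLA reporter; Detection: FRET β-lactamase substrate fluorescence, excitation 405 nm, 460/535 nm emission ratio, background-subtracted; Read-out: percent activation versus median 1 µM S1P response, basal-subtracted, per plate; Incubation: cells plated overnight, compound 4 h 37 °C, substrate 2 h RT.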
TNAP act DEA: human TNAP activation, intermediate phosphate acceptor. purified TNAP, CDP-star luminescence, 100 mM DEA, 30 min; stronger effect = higher value; scale: 0 levamisole-inhibited, 1 vehicle-only enzyme. activation factor at 20 µM. 64,000 tested, under 10 active. AID 813;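 active = activation factor of at least 2 at 20 µM, relative to controls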
S1P1 ag pot: activates or potentiates agonism at human S1P1 receptor. actives 0.57% (n = 56,000). S1P1 CRE-bla cells, forskolin, beta-lactamase FRET, potentiator mode; S1P1 agonist co-added at EC20, 2 nM; 100% = saturating reference agonist, 0% = basal. activation, % at 9.5 µM. P21453. AID 449;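 active = activation above a cutoff set at the mean activation of all tested compounds plus 3 SD, cut at about 54% in these data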;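 also: forskolin at 4 µM as EC80 and the EC20 agonist is SEW2871; 100% = SEW2871 at its EC100 plus forskolin at EC80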
Target sequence (P21453 whole entry, looked up): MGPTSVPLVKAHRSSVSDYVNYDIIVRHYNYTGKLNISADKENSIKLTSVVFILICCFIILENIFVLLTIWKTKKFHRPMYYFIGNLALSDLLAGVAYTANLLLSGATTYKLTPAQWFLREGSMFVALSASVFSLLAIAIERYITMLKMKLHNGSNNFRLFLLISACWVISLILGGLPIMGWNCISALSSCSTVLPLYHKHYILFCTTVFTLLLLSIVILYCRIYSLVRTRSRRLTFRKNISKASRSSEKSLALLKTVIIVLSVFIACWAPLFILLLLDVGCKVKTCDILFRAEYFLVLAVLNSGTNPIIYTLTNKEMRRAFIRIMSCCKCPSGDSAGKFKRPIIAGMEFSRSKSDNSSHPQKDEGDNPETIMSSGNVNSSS
D1 allo mod: D1 dopamine receptor (human) allosteric modulation. HEK293 D1, CRE-luciferase, dopamine EC30 potentiation; actives deviate in either direction. B-score at 10 µM. P21728. AID 641. actives 5.9% (n = 58,000);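 active = luminescence count or its row- and column-corrected plate score outside the 99.7% band of the plate's sample wells, on either side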
M1 agonist: activates the M1 muscarinic receptor; CHO-M1 cells, Fluo-4 calcium fluorescence, agonist mode; stronger effect = higher value; B-score at 10 µM; actives 3% (n = 64,000); AID 626;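 active = fluorescence rise, raw or as B-score row- and column-corrected plate score, outside the 99.7% band of its plate's samples, either direction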
M1 antag: blocks the rat M1 muscarinic receptor response to acetylcholine | P08482 | actives 3.4% (n = 64,000) | AID 628 | CHO-M1 cells, Fluo-4 calcium, ACh EC80 antagonist mode; stronger effect = lower value | B-score at 10 µM;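 active = calcium fluorescence response, raw or row-and-column corrected B-score, differing from the plate sample mean either way at a set confidence level, mostly lower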
D1 mod confirm: confirmation of human D1 dopamine receptor allosteric modulators | HEK293 D1 CRE-luciferase, dopamine EC30 potentiation; stronger effect = higher value | AID 642 | actives 88% (n = 2,200) | luminescence at 10 µM | shares compounds with D1 allo mod;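 active = luminescence in either of two replicates above the same-plate mean plus 3 SD of the low-dose dopamine control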
D1 no dopamine: secondary test of D1 modulators: activity without dopamine. actives 0.8% (n = 1,900). luminescence at 10 µM. shares compounds with D1 allo mod. AID 646. HEK293 D1 CRE-luciferase, luminescence, no dopamine; stronger effect = higher value; in the data active = luminescence above about 3900
Isoprot counter: isoproterenol response counter-screen activity for D1 modulators. shares compounds with D1 allo mod. HEK293 D1 CRE-luciferase, isoproterenol EC30 counter-screen; stronger effect = higher value. luminescence at 10 µM. actives 63% (n = 2,200). AID 647;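 active = luminescence in either replicate above plate mean of wells with a partly effective reference agonist dose plus 3 SD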;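 also: isoproterenol raises cAMP through native beta-adrenoceptor Gs so signal bypasses D1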
An asterisk follows results filed as active; x = no result shown. An excerpt weighted towards active compounds, which were near 11% of everything screened.

SMILES	S1P3 ag	TNAP act DEA	S1P1 ag pot	D1 allo mod	M1 agonist	M1 antag	D1 mod confirm	D1 no dopamine	Isoprot counter
Cn1c(=O)c2c(nc(Oc3ccc(-c4ccccc4)cc3)n2C)n(C)c1=O	-1	0.9	x	-0.81	0.79	-0.031	x	x	x
O=C(NC1CCCCCC1)c1cc2n(n1)C(C(F)(F)F)CC(c1ccco1)N2 (stereo not given)	0	0.9	-6	0.46	0.0058	0.095	x	x	x
CCNc1nc2c(c(=O)[nH]c(=O)n2C)n1CC(C)C	-1	1	-10	1.8	0.28	-0.6	x	x	x
Cc1cccc(-c2c3c(=O)n(C)c(=O)n(C)c3cn2C(C)C)c1	0	0.9	14	14*	2.8*	0.38	15796*	1340	3908*
Cc1cc(C(=O)CSc2nnc(-c3ccco3)o2)c(C)n1Cc1ccco1	0	0.9	53	-0.4	-1	-0.011	x	x	x
CCOC(=O)c1sc2nc(N3CCOCC3)c3c(c2c1N)CC(C)(C)N(C)C3	x	x	x	3.1*	1.3	-1.1	12684*	1612	3440*
COC(=O)c1cccc(Nc2nc3ccccc3nc2C)c1	-2	0.9	-6	5.2*	3.1	0.77	9552*	1624	3044*
CCCc1nc2sc3ccccc3c(=O)c2c(=O)n1Cc1ccco1	0	0.8	1	4.6*	-1.5	0.85	9128*	1636	3532
Nc1nc(CN2CCN(c3ccccn3)CC2)nc(Nc2ccc(Cl)cc2)n1	-2	0.9	10	4.3*	-1.3	1.2	6700*	1548	3416
Cc1nc2ccc(NC(=O)c3ccc(S(=O)(=O)N4CCOCC4)cc3)cc2s1	x	0.9	x	-0.9	-0.71	0.48	x	x	x
CCCCCSc1nnc2c(n1)OC(c1cccn1C)N(C(C)=O)c1ccccc1-2 (stereo not given)	0	0.9	9	2.7*	0.59	-1.2	5252	1472	2524
Cc1cc(-c2ccccc2)c2c3c(cn2n1)c(=O)n(C)c(=O)n3C	-1	0.9	x	3.9	-0.43	1.4	x	x	x
Nc1nc(CSCc2ccccc2)nc(N2CCOCC2)n1	0	0.9	-15	4.3*	-0.34	0.9	12172*	1852	5012*
Cn1c(=O)c2[nH]cnc2n(-c2ccccc2)c1=O	-1	0.9	-15	7.3*	1.2	0.62	23812*	1516	4140*
CCOC(=O)C1CCCN(c2cc(=O)n(Cc3ccc(F)cc3)c(=O)[nH]2)C1 (stereo not given)	0	1	20	0.27	3	0.11	x	x	x
Cc1cccc(-c2c3c(=O)n(C)c(=O)n(C)c3c3cccnn23)c1	22	0.9	-9	22*	-0.2	-0.63	23480*	1672	4468*
CCNc1nc(NCC)n2c(SCc3nc4ccccc4c(=O)[nH]3)nnc2n1	2	0.9	-68	27*	-0.31	0.28	21452*	1628	6556*
NC1=NC(c2cn(-c3ccccc3)nc2-c2cccs2)n2c(nc3ccccc32)N1 (stereo not given)	-1	1.6	3	4.3*	-0.36	-0.3	7380*	1336	2668
Cc1cc(NS(=O)(=O)c2ccc(NC(=O)COc3ccccc3C(C)C)cc2)no1	0	0.9	8	4.1*	1.4	-0.048	6636*	1576	2804
Brc1ccccc1-c1nnc2sc(-c3ccc4c(c3)OCCO4)nn12	0	0.9	x	3.8*	0.94	-0.78	7796*	1760	3484*
O=C1c2ccccc2C(=O)N1CCCOc1ccccc1	-1	0.9	2	x	-0.014	-0.098	x	x	x
Cc1ccc(Cn2ccc(NC(=O)c3c(-c4ccccc4Cl)noc3C)n2)cc1	x	0.9	x	0.65	0.23	-0.83	x	x	x
CCn1c(Cc2ccc(OC)cc2)nnc1SCC(=O)Nc1cccc(C(=O)OC)c1	-2	0.9	-16	0.6	-0.78	-0.11	x	x	x
Cc1ccc(-c2nc3ncccn3c2NC(=O)C2CC2)cc1	-1	0.9	-37	2.8*	1.1	0.36	8360*	1836	2576
CC(C)C1C(C#N)=C(N)Oc2n[nH]c(-c3cccs3)c21 (stereo not given)	-2	1	23	3.6*	1.1	1.1	8472*	1560	2672
SMILES	S1P3 ag	TNAP act DEA	S1P1 ag pot	D1 allo mod	M1 agonist	M1 antag	D1 mod confirm	D1 no dopamine	Isoprot counter
C1CCN(c2nc(N3CCCC3)nc(N3CCNCC3)n2)C1	0	1.1	10	-2.9	-0.6	-0.18	x	x	x
CCC(=O)Nc1nonc1-c1nc2ccccc2n1Cc1ccccc1	0	0.8	-26	3.3*	-0.088	0.62	13704*	1604	3656*
COc1ccc(-n2ncc3c(NCCCN4CCOCC4)ncnc32)cc1	-1	0.9	-8	-2.1	0.11	-0.021	x	x	x
O=S(=O)(NC1CCCCCC1)c1cccc2cccnc12	0	0.9	-3	5.5*	-0.26	0.011	9760*	1524	3500*
Cc1ccc(C)c(NC(=O)C2CC(O)CN2C(=O)OC(C)(C)C)c1 (stereo not given)	-1	1	2	-0.16	0.05	-0.18	x	x	x
COC(=O)Nc1c(-c2ccccc2)nc2ccc(C)cn12	-1	0.9	7	3.1*	0.14	0.15	6300	1728	2452
Cc1oc(-c2ccc(Cl)cc2)nc1CN1CCC(C(=O)NCCCN2CCOCC2)CC1	0	1	4	3.6*	1.8	-0.035	6764	1668	2408
COC(=O)c1cc(Cc2ccc(N)c(C(=O)OC)c2)ccc1N	-2	0.8	-14	3*	-1.3	-0.5	7532*	x	2772*
O=C(Nc1ccc(Cl)cc1)Nc1ccccc1C(=O)NCc1ccco1	0	0.9	15	x	x	x	x	x	x
O=C(Nc1nc(-c2ccccn2)cs1)C1CC1	1	1	-4	-0.49	-0.039	0.23	x	x	x
CCOC(=O)c1cc2c(=O)n3cccc(C)c3nc2n(CCc2ccccc2)c1=N	-1	0.8	-19	-0.52	-2	0.54	x	x	x
O=C(c1ccco1)N1CCN(C(=O)C2CCN(S(=O)(=O)Cc3ccccc3)CC2)CC1	1	0.9	-9	0.54	-0.025	-0.9	x	x	x
CCOC(=O)C1CCN(C(=O)COc2ccc(S(=O)(=O)NC(C)(C)C)cc2)CC1	0	1	x	0.029	-0.56	0.17	x	x	x
Nc1c(C(=O)NC2CCCCC2)nsc1C(=O)OCC(=O)NC1CCCCC1	0	0.9	-15	-1.6	0.33	0.021	x	x	x
CCn1c(SCC(=O)Nc2cc3oc4ccccc4c3cc2OC)nnc1-c1cccs1	-1	0.8	x	1.1	x	x	x	x	x
CCCC(=O)N1CCN(c2ccc(NC(=O)c3ccccc3)cc2)CC1	0	0.9	5	0.12	-0.42	-3	x	x	x
O=c1o[nH]c(-c2ccccc2)c1C1=NCCCCC1	0	1	-17	9*	-0.31	-0.083	6360	1616	2536
